PERK inh: human PERK inhibition, primary cell-based screen; Q9NZJ5; CHO PERK-DD fusion, SEAP luminescence translation reporter; inhibition, % at 5.6 µM; 220,000 compounds, 0.17% hits;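 active = inhibition above the mean inhibition of all tested compounds plus 3 SD, set separately per screening campaign, cut at about 2.9% in these data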;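 also: PERK kinase domain activated by AP20187 dimerizer at 100 nM; 0% = DMSO with dimerizer and 100% = rapamycin at 8.4 µM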
Hsp70 activator: Hsp70 transcriptional activation, primary screen; HeLa Hsp70 promoter luciferase reporter, luminescence; scaled: vehicle 0, proteasome-inhibitor control 100%; activation, % at 10 µM; 200,000 compounds, 0.04% hits; AID 1203;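 active = activation above the mean across all tested compounds plus 3 SD, cutoff set per campaign, cut at about 5.5% in these data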;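 also: 100% = MG132 at 30 µM as the positive control and 0% = DMSO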
STAT3 activator: increases IL-6 driven STAT3 reporter signal; U3A cells, IL-6 STAT3-luciferase reporter, luminescence; 100% = signal with IL-6 EC80 alone; activation (% of control), % at 5.6 µM; 190,000 compounds, 0.91% hits; AID 871;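 active = activation above the screen-wide mean of compound activation plus 3 SD, cut at about 130% in these data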;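 also: 0% = background luminescence of wells with medium and substrate only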
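Material: human STAT1-deficient U3A cells with stable STAT3-luciferase reporter / Probe or stimulus: IL-6 stimulus at 33 ng/mL final / Schedule: 1 h compound pre-exposure, 6 h IL-6 stimulation, 37 °C / Technique: luminescence / Read-out basis: percent of IL-6-only median luminescence / Control set: IL-6-only high control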
PolyA inhibitor: yeast polyadenylation inhibition; 300,000 compounds, 0.02% hits; AID 1875; activity score, % at 12 µM; S. cerevisiae SKY197-pL101 polyadenylation reporter, beta-gal luminescence; efflux-impaired pdr1/pdr3 knockout yeast; score 100 = 6 SD above DMSO;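 active = lowest replicate activity score at least 50, where 100 means six control SD above control mean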;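 also: yeast exposed to compound for 9 h at 30 °C; higher score means more reporter readthrough which indicates perturbed polyadenylation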
AHR activator: activates the human aryl hydrocarbon receptor; P35869; AHR-responsive luciferase reporter cells, luminescence; activation, % at 5 µM; 320,000 compounds, 2.5% hits; AID 2796; in the data active = activation above about 47%;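 also: 0% = vehicle wells and 100% = reference agonist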
Target sequence (P35869 whole entry, looked up): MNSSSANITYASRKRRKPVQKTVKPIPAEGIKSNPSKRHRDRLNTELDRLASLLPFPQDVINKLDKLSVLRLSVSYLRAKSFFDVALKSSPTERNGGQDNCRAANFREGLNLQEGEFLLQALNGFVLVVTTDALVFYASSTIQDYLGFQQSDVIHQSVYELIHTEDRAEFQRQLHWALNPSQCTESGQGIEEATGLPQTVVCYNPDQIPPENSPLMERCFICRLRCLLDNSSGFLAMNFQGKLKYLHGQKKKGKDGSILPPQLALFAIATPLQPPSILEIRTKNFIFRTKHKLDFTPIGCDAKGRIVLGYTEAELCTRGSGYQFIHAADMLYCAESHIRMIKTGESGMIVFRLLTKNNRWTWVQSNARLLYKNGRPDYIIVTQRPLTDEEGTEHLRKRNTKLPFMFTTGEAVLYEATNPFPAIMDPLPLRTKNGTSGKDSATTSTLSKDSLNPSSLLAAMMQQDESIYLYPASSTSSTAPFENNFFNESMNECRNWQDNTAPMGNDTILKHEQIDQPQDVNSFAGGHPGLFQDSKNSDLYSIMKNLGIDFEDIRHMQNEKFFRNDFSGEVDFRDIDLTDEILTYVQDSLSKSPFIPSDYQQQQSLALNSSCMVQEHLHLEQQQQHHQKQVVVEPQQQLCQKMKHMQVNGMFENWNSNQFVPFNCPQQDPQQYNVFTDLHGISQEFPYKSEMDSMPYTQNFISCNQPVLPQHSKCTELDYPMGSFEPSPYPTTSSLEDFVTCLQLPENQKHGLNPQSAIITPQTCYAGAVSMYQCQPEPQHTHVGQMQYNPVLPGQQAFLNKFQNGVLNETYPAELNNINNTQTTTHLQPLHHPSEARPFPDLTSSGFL
HSF1 inhib: HSF1 inhibition; AID 2098; activity change, negative = inhibition, % at 7.5 µM (by protocol); NIH3T3-HGL HSE-luciferase, MG132-induced, luminescence 8 h; stronger effect = lower value; 300,000 compounds, 0.77% hits;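 active = more than half of replicate wells show activity change below -50%, luminescence cut by over half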;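 also: luciferase reports HSF-1 transcriptional activity via heat shock element; 0% = median of DMSO wells and -100% = zero luminescence signal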
The depositor's hits bear a star; . = no result given. In the library only some 3.6% were active in any assay of this set; here they are far more common.

SMILES | PERK inh | Hsp70 activator | STAT3 activator | PolyA inhibitor | AHR activator | HSF1 inhib
C#CCOC(=O)Nc1ccc(OCC(F)(F)F)nc1 | 0.6 | . | . | -7.2 | -6.0 | 3.8
O=C(Nc1ccc(Br)cc1)c1csc(-c2ccncc2)n1 | -0.7 | -0.4 | 91.9 | 4.5 | 52.7* | 11.3
Cc1ccc2nc(SCC(=O)c3c(C)[nH]c4ccccc34)[nH]c2c1 | -0.7 | -0.2 | 92.2 | -10.2 | 53.4* | 8.2
O=S1(=O)N=C(Nc2nc3c(s2)CCCC3)c2ccccc21 | -0.7 | 1.0 | 96.3 | . | 57.1* | .
CN(C(=O)COC(=O)c1ccc2c(c1)OCO2)c1c(N)n(Cc2ccccc2)c(=O)[nH]c1=O | . | . | . | 0.2 | 3.8 | -4.6
COCc1ccc(C(=O)N2CCCC(Nc3ccc(F)c(F)c3)C2)s1 (configuration not stated) | . | . | . | -5.3 | 1.6 | 2.6
Cc1ccc(NS(=O)(=O)c2ccc(C(=O)N3CCN(S(=O)(=O)c4ccccc4)CC3)cc2)cc1 | . | . | . | -1.6 | 5.0 | 3.4
COc1ccc([N+](=O)[O-])cc1NC(=O)c1ccc(Br)s1 | 1.5 | -0.6 | 125.7 | -25.2 | 51.9* | -4.4
CCOC(=O)c1cc2c(=O)n3ccccc3nc2n(CCCOC)c1=NC(C)=O | -0.7 | -0.3 | 87.2 | . | 0.8 | .
CC(C)COc1cccc(C(=O)Nc2ccc(S(=O)(=O)N3CCOCC3)cc2)c1 | -0.5 | -0.5 | 101.3 | -8.5 | 0.8 | -6.7
CCN(CC)c1nc2c3c(nc4c(c3c1C#N)CC(=O)N4c1ccc(Cl)cc1)NC(C)=N2 | 1.2 | -0.4 | 85.9 | 6.4 | 7.2 | -2.8
Cc1cccn2c(=O)c3cc(C(=O)NCC4CCCO4)c(=N)n(CC4CCCO4)c3nc12 (configuration not stated) | . | . | . | 13.4 | 3.0 | -7.0
COc1ccccc1OCc1cc(C(=O)NCc2ccc(N3CCCC3=O)cc2)no1 | . | . | . | 1.0 | -0.2 | 2.4
O=C(COC(=O)CCc1ccccc1)NNC(=O)c1ccccc1 | . | . | . | . | -0.9 | .
CCCCC(=O)NC(c1ccc(C(C)C)cc1)c1ccc2cccnc2c1O (configuration not stated) | . | . | . | -13.9 | 1.7 | -36.4
COc1ccccc1C(=O)NC(=S)Nc1cccnc1Cl | . | . | . | -11.2 | 75.0* | -21.7
O=c1[nH]c2ccccc2nc1-c1ccc(Cl)cc1 | 1.3 | . | . | -3.6 | 76.1* | 23.7
COc1ccc(C#Cc2c(C=O)n(C)c3ccccc23)cc1 | . | . | . | . | 73.4* | .
Cc1cc(-c2nn(-c3ccccc3F)cc2CN2CCN(c3ccncc3)CC2)c(C)s1 | 0.2 | -0.2 | 97.0 | 12.8 | 8.0 | 4.1
COc1ccc(NS(=O)(=O)c2cccc(C(=O)NC3CCC(O)CC3)c2)cc1 (configuration not stated) | . | . | . | 2.7 | -1.7 | -8.1
CCOc1nc(Nc2ccc(OC)cc2)nc(N2CCOCC2)n1 | -0.6 | -0.4 | 97.3 | -14.9 | 23.6 | -7.4
Cc1sc2nc(SCC(=O)N3CCOCC3)[nH]c(=O)c2c1-c1ccccc1 | . | . | . | 7.7 | 48.6* | -3.9
O=C1NC(Cc2ccccc2)c2nc3cc(F)ccc3c(=O)n2-c2ccccc21 (configuration not stated) | . | . | . | . | 3.4 | .
COC(=O)C1=C(C)NC(C)=C(C(=O)OC)C1C(=O)OCC(=O)c1ccc(Br)cc1 | . | . | . | . | 3.1 | .
Clc1ccccc1OCc1nnc(-c2ccccc2)o1 | 0.1 | 0.0 | 143.6* | -25.5 | 9.7 | 35.2
SMILES | PERK inh | Hsp70 activator | STAT3 activator | PolyA inhibitor | AHR activator | HSF1 inhib
CCOC(=O)c1ccc(Nc2ncnc3nc[nH]c23)cc1 | 1.4 | -0.3 | 90.1 | 7.6 | 2.8 | -75.1*
Cc1cccc(OCC(=O)Nc2ccncc2)c1C | . | . | . | -3.9 | 2.1 | -67.9*
CCC(=O)NCCc1cc2ccc(C)cc2[nH]c1=O | 3.3* | -0.3 | 100.7 | . | 4.0 | .
O=C(CCl)N1CCCC1c1ccc2c(c1)OCCO2 (configuration not stated) | . | . | . | -5.1 | 0.0 | -63.0*
c1ccc(-c2cc(-c3nc4ccccc4[nH]3)c3ccccc3n2)cc1 | -1.0 | -0.5 | 85.3 | -20.7 | 52.0* | -1.8
Cc1cc(C)c2c(n1)sc1c(O)cc(=O)[nH]c12 | 0.0 | -0.2 | 97.8 | -1.9 | 2.2 | -3.8
Cc1cccc(C)c1NC(=O)c1c[nH]c2ccccc12 | . | . | . | 0.9 | 54.9* | 14.3
Cc1cc(C)cc(OCC(O)CN2CC(C)OC(C)C2)c1 (configuration not stated) | . | . | . | -16.0 | 0.9 | -62.7*
CS(=O)(=O)c1ccc(C(=O)OCC(=O)Nc2cccnc2Cl)cc1[N+](=O)[O-] | . | . | . | . | 1.5 | .
COc1cccc(OC)c1C(=O)Nc1ccc(N2CCCC2)cc1 | . | . | . | 16.5 | 49.5* | -1.2
Cc1ccccc1OC(C)C(=O)Nc1ccc2c(c1)OCCO2 (configuration not stated) | . | . | . | 9.0 | 0.4 | -1.2
CCOC(=O)C1=C(c2ccccc2)NC(=O)NC1c1ccc(O)c(Cl)c1 (configuration not stated) | . | . | . | 23.6 | -3.4 | -21.2
Cc1nc(SCC(=O)Nn2c(-c3ccccc3)nc3ccccc3c2=O)n[nH]1 | 0.3 | -0.2 | 97.3 | 1.1 | 74.2* | 0.4
CCc1nnc(NC(=O)CSc2nnc(C3CC3)n2C)s1 | . | . | . | -3.5 | 3.3 | 4.7
COc1ccc(OCc2cccc(C(=O)NN)c2)cc1 | 0.4 | -0.6 | 19.4 | 4.7 | 1.9 | -65.7*
CCOC(=O)c1c(C)[nH]c(O)c1C=Nc1ccc(C(F)(F)F)cc1 | 1.2 | -0.1 | 89.4 | 8.3 | 62.5* | -0.1
CC(C)(C)NC(=O)C(c1ccccc1)N(C(=O)CNC(=O)c1cccs1)c1cccnc1 (configuration not stated) | . | . | . | 3.1 | -2.3 | -4.1
COc1ccc(C)c2sc(NC(=O)CCS(=O)(=O)c3ccccc3)nc12 | . | . | . | 4.2 | 52.3* | 6.5
Cn1c(COc2ccccc2)nnc1SCC(=O)NC1CCCC1 | . | . | . | 11.6 | -4.4 | 0.0
c1ccc(-c2cn3nc(-c4ccccc4)sc3n2)cc1 | . | . | . | -7.7 | 11.9 | -55.8*
COc1cc(C(=O)Nc2cc(C(F)(F)F)ccc2N2CCOCC2)ccc1OCC(=O)N1CCOCC1 | . | . | . | -8.5 | -2.6 | -6.7
COc1cccc(NC(=O)c2nnn(Cc3ccc(Br)cc3F)c2N)c1 | 0.4 | 0.1 | 97.2 | -18.8 | 54.2* | 49.1
Cn1c(=N)n(CC(=O)c2cccs2)c2ccccc21 | -0.7 | 0.5 | 137.0* | 8.0 | 49.4* | 6.6
CCN1CCN(c2cc(C)c3cc(NC(=O)c4cccnc4Cl)ccc3n2)CC1 | -0.9 | -0.1 | 98.2 | 12.5 | 6.6 | -3.5
Cc1ccccc1CN1CCN(CC2CC2)CC1CCO (configuration not stated) | . | . | . | 7.2 | -1.7 | 1.2
CN1CCN(c2ccc(NC(=O)c3ccc(-c4ccccc4F)o3)cc2)CC1 | . | . | . | . | 63.8* | .
COc1ccc(-c2cn(-c3ccc(C)c(C)c3)c(=S)[nH]2)cc1OC | . | . | . | 13.0 | 21.6 | 23.1

High-throughput results: PubChem BioAssay, several laboratories
